Screening data from PubChem BioAssay.
HDAC3 inhib – human HDAC3 inhibition. 0.15% of 320,000 active. AID 2718. inhibition, % at 8.3 µM. recombinant HDAC3, fluorogenic peptide/trypsin coupled, fluorescence; in the data active = inhibition above about 26%, passing the limit was not always enough
Target sequence (O15379 whole entry, looked up): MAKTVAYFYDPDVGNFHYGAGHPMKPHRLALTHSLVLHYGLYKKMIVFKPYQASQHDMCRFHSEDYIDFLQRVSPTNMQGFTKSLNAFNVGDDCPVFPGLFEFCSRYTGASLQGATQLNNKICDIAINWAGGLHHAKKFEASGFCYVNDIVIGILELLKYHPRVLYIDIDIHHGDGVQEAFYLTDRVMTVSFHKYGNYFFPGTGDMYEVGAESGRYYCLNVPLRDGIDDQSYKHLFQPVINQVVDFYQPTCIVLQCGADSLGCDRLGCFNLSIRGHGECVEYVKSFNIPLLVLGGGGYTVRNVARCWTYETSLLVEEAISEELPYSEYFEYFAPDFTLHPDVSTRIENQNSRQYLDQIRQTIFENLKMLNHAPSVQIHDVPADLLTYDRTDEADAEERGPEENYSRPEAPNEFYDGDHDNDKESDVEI
SENP1 FRET inh – blocks the human SENP1 SUMO protease catalytic domain; recombinant SENP1 catalytic domain, CyPet-SUMO1-YPet FRET cleavage; inhibition, % at 10 µM; 0.21% of 360,000 active; AID 624204;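 active = inhibition at least 30% at 10 µM, raw YFP signal under a set limit, fluorescence ratio 0.5 to 1.5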
Target sequence (Q9P0U3 419-644 limits assumed): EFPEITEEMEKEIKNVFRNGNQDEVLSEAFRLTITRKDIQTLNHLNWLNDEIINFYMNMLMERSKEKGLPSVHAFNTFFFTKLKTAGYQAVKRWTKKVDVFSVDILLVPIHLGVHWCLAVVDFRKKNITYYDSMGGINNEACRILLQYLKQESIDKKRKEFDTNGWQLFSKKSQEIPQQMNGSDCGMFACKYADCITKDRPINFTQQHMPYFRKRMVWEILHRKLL
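Test system: human SENP1 catalytic domain; medium: Tris pH 8 buffer plus EDTA, NaCl, BME, BSA, NP40, catalase; incubation: 50 min reaction at room temperature; technique: FRET, CFP and YFP emission; controls: no-enzyme low control and enzyme-plus-DMSO high control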
PfM18AAP inh – blocks P. falciparum M18 aspartyl aminopeptidase. recombinant PfM18AAP, H-Glu-NHMec fluorogenic cleavage. inhibition, % at 7.35 µM. 1.2% of 290,000 active. AID 1822;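 active = inhibition above the campaign mean inhibition over all tested compounds plus 3 SD, cut at about 28% in these data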
CTSL1 counter – counter-screen for PFM18AAP inhibitors: inhibitors of F. hepatica cathepsin L1; 0.49% of 300,000 active; AID 1906; inhibition, % at 5.96 µM; recombinant F. hepatica cathepsin L1, Z-Leu-Arg-MCA fluorescence;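 active = inhibition above the mean of all tested compounds plus 3 SD, set per screening campaign, cut at about 17% in these data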
AHR act – activators of human aryl hydrocarbon receptor; 2.5% of 320,000 active; AHR-responsive luciferase reporter cells, luminescence; activation, % at 5 µM; P35869; in the data active = activation above about 47%
GAA850 FXN act – frataxin GAA850 promoter activation; HEK293 lucGAA850 FXN promoter luciferase reporter, 24 h; percent of 10 µM SAHA response; activation, % at 6 µM; 0.56% of 360,000 active;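 active = activation above the average of all compounds screened plus 3 SD, cutoff fixed separately per campaign, cut at about 7.5% in these data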
Of the large screens only hits and unclear results are named; the others gave an inactive call. Hits are enriched below; roughly 4.2% of the tested compounds scored in any of these assays.

O=C(CN(C(=O)CSc1nc2ccccc2o1)c1ccccc1)NC1CCCCC1	none
CC(=O)c1c(C)[nH]c(C(=O)NC2=NCCS2)c1C	AHR act 75
Cc1ccc(C(=O)N/N=C/C=C/c2ccccc2)cc1	none
COCCNC(=O)C1CCCN(C(=O)c2ccc3sccc3c2)CC1 (stereo unspecified)	none (no result: HDAC3 inhib, PfM18AAP inh, CTSL1 counter, AHR act)
COc1cccc(-c2cc(-c3cccnc3)nc(N)c2C#N)c1	none
CNC(=O)c1ccsc1NC(=O)c1ccc(Cl)s1	AHR act 66
COc1ccc(OC)c(Nc2cc(C)nc3ccc(C)cc23)c1	none (no result: PfM18AAP inh)
CCCCN(C(=O)CSCC(=O)Nc1ccc(C)cc1)c1c(N)n(Cc2ccccc2)c(=O)[nH]c1=O	none (no result: PfM18AAP inh)
O=C(CSC1=NS(=O)(=O)c2ccccc21)Nc1ccccc1	none
Cc1nn(-c2ccccc2)c2nc(-c3ccncc3)cc(C(=O)NCc3ccco3)c12	AHR act 65
O=C(/C=C/c1ccc2c(c1)OCO2)Nc1nncs1	AHR act 89
COc1ccccc1NC(=O)CNC(=O)c1ccccc1	none
O=C(Nc1ccccc1Cl)Oc1ccc(Cl)cc1Cl	AHR act 50
Cc1ccnc(N/C=C(/NC(=O)c2ccccc2)C(=O)N/N=C\c2ccc(F)cc2)n1	CTSL1 counter 19.8
Cc1ccc(C(=O)/C=C/c2c[nH]c3ccccc23)cc1	AHR act 52
Cc1ccc(-c2[nH]ncc2/C=N/n2c(C)nc3ccccc3c2=O)cc1	AHR act 61.2
CC1CC(C)CN(C(=O)c2ccc(CNc3c(N4CCCC4)c(=O)c3=O)cc2)C1 (stereo unspecified)	none (no result: HDAC3 inhib)
O=C(COC(=O)CNC(=O)c1ccc(Cl)c([N+](=O)[O-])c1)NC(=O)c1ccccc1	AHR act 57
COc1ccc(NC(=O)CSc2nc(SC)ns2)cc1	none
Cc1cccc(N2CCN(Cc3ccc([N+](=O)[O-])o3)CC2)c1C	AHR act 57.2
Clc1cc(Cl)cc(Nc2ccccc2CN(C/C=C/c2ccc3c(c2)OCO3)Cc2ccccc2)c1	none (no result: HDAC3 inhib, PfM18AAP inh, CTSL1 counter, AHR act)
COc1cc(/C=C2\SC(=S)N(CC(=O)Nc3ccc(O)cc3)C2=O)cc(OC)c1OC	none (no result: HDAC3 inhib, CTSL1 counter, AHR act)
CCOc1ccc(NC(=O)CSc2nc3ccccc3nc2N2CC(C)OC(C)C2)cc1 (stereo unspecified)	none
N#CCCn1nc(-c2ccccc2)cc1Nc1ccccc1NC(=O)c1cccs1	AHR act 49
C#CCOCCOCCOCCNc1nc(N2CCN(C(=O)[C@H](CCCCN)n3cc([C@@H](N)CC(C)C)nn3)CC2)nc(N2CCN(C(=O)[C@H](Cc3ccc(O)cc3)n3cc([C@@H](N)CC(C)C)nn3)CC2)n1	none (no result: SENP1 FRET inh, GAA850 FXN act)
CCc1ccc2c(c1)[C@H]1OCC[C@H]1[C@@H](c1cccs1)N2	AHR act 78.4
COc1ccccc1Nc1ccc2c(O)cc(S(=O)(=O)O)cc2c1	none (no result: HDAC3 inhib, PfM18AAP inh, CTSL1 counter, AHR act)
O=C(Nc1ccc(O)c(-c2nc3ccccc3s2)c1)c1cccs1	AHR act 73.6
Cc1ccc(S(=O)(=O)NCCNC(=O)c2ccccc2)cc1	none
COC(=O)[C@]1(Cc2ccccc2)N[C@H](CN(C)C(C)=O)[C@@H]2C(=O)N(Cc3ccccc3)C(=O)[C@@H]21	none (no result: HDAC3 inhib, PfM18AAP inh, CTSL1 counter)
O=C(O)C1=CCC=CC1C(=O)O (stereo unspecified)	none (no result: HDAC3 inhib, PfM18AAP inh, CTSL1 counter, AHR act)
O=C(Nc1ccon1)Nc1ccc(F)cc1F	none
O=C(Nc1ccc(-c2nc3c(ccc4ccccc43)o2)cc1)c1ccco1	AHR act 67
CC(=O)c1c(C)[nH]c(C(=O)Nc2ccc(Cl)cc2)c1C	none
CCc1ccccc1NC(=O)NNC(=O)CCc1ccc(OC)cc1	none (no result: CTSL1 counter, AHR act)
Cc1cc(C(C)(C)C)c(OC(=O)[C@@H]2OC(c3ccccc3)=C[C@H]2c2ccccc2)c(C(C)(C)C)c1	none (no result: PfM18AAP inh, CTSL1 counter)
COc1ccc(NC2CCCN(C(=O)c3ccc4[nH]c(C)c(C)c4c3)C2)cc1 (stereo unspecified)	none
Oc1cccc(/C=C/c2ccc3cccc(O)c3n2)c1	AHR act 70
Cc1ccc(S(=O)(=O)NC(=O)COc2ccccc2C)c(C)c1	none
O=C(/C=C/c1ccncc1)c1ccc(NC(=O)c2ccccc2F)cc1	GAA850 FXN act 12.5
CCOc1[nH]n(-c2ccccc2)c(=O)c1C=NCc1cccnc1	AHR act 59
O=C(CCl)Nc1cn(-c2ccccc2)nc1-c1ccccc1	CTSL1 counter 82.0
CCOc1ccccc1C1N=C(c2ccc(OC)cc2)CC(c2ccccc2O)N1 (stereo unspecified)	none
COc1ccc(Cc2nc3ccc(C(=O)NC4CCOC4)cc3o2)cc1 (stereo unspecified)	none
O=C(Nc1cccc(-c2cn3cccnc3n2)c1)c1ccc(Br)o1	AHR act 72.2
Cc1cccc(C(=O)NCC(=O)OCC(=O)N(C)CC(=O)Nc2ccc(F)cc2)c1	CTSL1 counter 40 (no result: PfM18AAP inh)
COc1ccccc1OCCC(=O)OCC(=O)NCc1ccc(F)cc1	none (no result: PfM18AAP inh, CTSL1 counter)
O=C(/C=C/c1ccc(Br)cc1)c1ccco1	PfM18AAP inh 29.3 (no result: HDAC3 inhib)
CCOc1ccc2oc(C(=O)OCC(=O)N3CC(C)OC(C)C3)c(C)c2c1 (stereo unspecified)	none (no result: PfM18AAP inh, CTSL1 counter)
Cc1cc(/C=C2/C(=O)N(C)C(=S)N2C)ccc1N1CCCC1	AHR act 62.8
CC1CC1C(=O)Nc1ccc(S(=O)(=O)N2CCCCC2)cc1 (stereo unspecified)	none (no result: HDAC3 inhib, PfM18AAP inh, CTSL1 counter, AHR act)
CCOc1cc(/C=C/C(=O)NCCc2ccc(S(N)(=O)=O)cc2)ccc1OCC(C)C	CTSL1 counter 19 (no result: HDAC3 inhib)
COc1ccc(F)cc1C(=O)C1CCCN(Cc2cccn2-c2cccnc2)C1 (stereo unspecified)	AHR act 52 (no result: HDAC3 inhib)
Cc1cc(C)c(C#N)c(OCC(=O)Nc2ccccc2)n1	none
COc1ccc(-c2ccc(/C=C3/C(=N)N4C=CSC4=NC3=O)o2)c([N+](=O)[O-])c1	AHR act 49
Cc1cccn2c(=O)c3cc(C(=O)NC4CCCC4)c(=N)n(C4CCCC4)c3nc12	AHR act 54
O=C(N/N=C/C=C/c1ccccc1)c1cccc(Br)c1	CTSL1 counter 17.7
O=C(NN1C(=O)c2cc(Br)ccc2NC1c1ccccc1Cl)c1ccncc1 (stereo unspecified)	AHR act 49
O=C(CN(c1cccc(Cl)c1)S(=O)(=O)c1ccc(Cl)cc1)N1CCc2ccccc2C1	AHR act 61
COc1cccc(/C=N/NC(=O)C(=O)Nc2ccccc2OC(F)(F)C(F)F)c1O	SENP1 FRET inh 35
O=C(Cn1nnc(-c2ccc3c(c2)OCO3)n1)NCc1ccccc1	none
Cc1cccc(N=C2NC(=O)S/C2=C\c2ccco2)c1	AHR act 68
O=C(Cn1cnc2cc([N+](=O)[O-])ccc2c1=O)NC(c1ccccc1)c1ccccc1	none
CCOc1ccc(-c2nnc(NC(=O)Cc3cc(OC)c(OC)c(OC)c3)o2)cc1	none
O=C(NCCCn1ccnc1)c1noc2c1CCc1ccccc1-2	none
Cn1nc(C(=O)NNC(=O)c2ccccc2Br)c2ccccc2c1=O	none (no result: HDAC3 inhib, PfM18AAP inh, CTSL1 counter, AHR act)
